Assay results reported in ChEMBL document CHEMBL1148521, “Synthesis, antitumor activity, and mechanism of action of benzo[a]pyrano[3,2-h]acridin-7-one analogues of acronycine” (J Med Chem, 2006).
Calls of active or inactive are those of the source. The calls are words filed in the database; no cut-off is given here.

Legend:
L1210 [1] = experiment: Antiproliferative activity against mouse L1210 cell line by MTT assay; type: functional, cell-based
How it was run: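 L1210 cells cultured in RPMI 1640 with 10% fetal calf serum, 2 mM glutamine, penicillin/streptomycin and 10 mM HEPES pH 7.4. Exposed to nine serial drug dilutions in triplicate for 48 h (four doubling times), then read by tetrazolium (MTT) assay. IC50 is the concentration cutting optical density by 50% versus untreated controls; mean of at least three independent experiments.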

Nucleic Acid = experiment: Alkylation of DNA at 50 uM by gel shift assay; type: nucleic-acid assay
How it was run: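 Radiolabeled 117-bp pBS DNA fragment (EcoRI/PvuII cut, 3′-end-labeled at EcoRI site with [³²P]dATP, gel-purified) incubated with drug at 50 µM in 1 mM Na cacodylate pH 7.0, dark, room temperature, 2 h or 24 h. Resolved on native polyacrylamide gel in TBE; bound versus free DNA scored as strong, weak or no alkylation.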

KB 3-1 = experiment: Antiproliferative activity against human KB-3-1 cell line by MTT assay; type: functional, cell-based
How it was run: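 KB-3-1 cells grown in DMEM with 10% fetal calf serum, 2 mM glutamine, penicillin/streptomycin and 10 mM HEPES pH 7.4. Microculture tetrazolium assay: nine serial drug dilutions in triplicate for 96 h (four doubling times). IC50 is the concentration halving optical density relative to untreated controls; mean of at least three separate experiments.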

L1210 [2] = experiment: Cell cycle arrest in L1210 cell line by accumulation at S phase at 2.5 uM after 21 hrs; type: functional, Mus musculus
How it was run: (§1)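 L1210 cells at 5 × 10⁵ cells/mL treated 21 h with various drug concentrations. Then ethanol-fixed (70%), washed, and stained 30 min at 20 °C in PBS with 100 µg/mL RNase and 50 µg/mL propidium iodide. Flow cytometry on 10 000 cells per sample. Highest percentage of S-phase cells reported with the concentration giving it.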

L1210 [3] = experiment: Cell cycle arrest in L1210 cell line by accumulation at S phase after 21 hrs; type: functional, cell-based; conditions: Mus musculus; how it was run: as §1
L1210 [4] = experiment: Cell cycle arrest in L1210 cell line by accumulation at S phase at 5 uM after 21 hrs; type: functional, Mus musculus; how it was run: as §1
L1210 [5] = experiment: Cell cycle arrest in L1210 cell line by accumulation at S phase at 10 uM after 21 hrs; type: functional, Mus musculus; how it was run: as §1
MC-38 = experiment: Antiproliferative activity against mouse C38 cell line implanted in B6D2F1 mouse at 4 mg/kg, iv; type: functional
L1210 [6] = experiment: Cell cycle arrest in L1210 cell line by accumulation at S phase at 0.25 uM after 21 hrs; type: functional, Mus musculus; how it was run: as §1

| Compound | IC50 (L1210 [1]) [nM] | Activity (Nucleic Acid) | IC50 (KB 3-1) [nM] | Activity (L1210 [2]) [%] | Activity (L1210 [3]) | Activity (L1210 [4]) [%] | Activity (L1210 [5]) [%] | Activity (MC-38) [%] | Activity (L1210 [6]) [%] |
| --- | --- | --- | --- | --- | --- | --- | --- | --- | --- |
| CCC(=O)O[C@@H]1[C@H](O)c2c(cc(OC)c3c(=O)c4c5ccccc5ccc4n(C)c23)OC1(C)C (racemic) | 500 | Active | 100 | – | – | 69 | – | – | – |
| COc1cc2c(c3c1c(=O)c1c4ccccc4ccc1n3C)[C@@H](OC(=O)CC(C)C)[C@@H](OC(=O)CC(C)C)C(C)(C)O2 (racemic) | 700 | Active | 150 | – | – | – | 60 | – | – |
| COc1cc2c(c3c1c(=O)c1c4ccccc4ccc1n3C)[C@@H](O)[C@@H](O)C(C)(C)O2 (racemic) | 49000 | inactive | 32000 | – | – | – | – | – | – |
| COc1cc2c(c3c1c(=O)c1c4ccccc4ccc1n3C)[C@@H](O)[C@@H](OC(=O)N(C)C)C(C)(C)O2 (racemic) | 500 | Active | 100 | – | – | – | 73 | – | – |
| COc1cc2c(c3c1c(=O)c1c4ccccc4ccc1n3C)[C@@H](OC(C)=O)[C@@H](OC(C)=O)C(C)(C)O2 (racemic) | 700 | Active | 150 | – | – | 68 | – | > 80 | – |
| COc1cc2c(c3c1c(=O)c1c4ccccc4ccc1n3C)C=CC(C)(C)O2 [BENZO[A]ACRONYCINE] | 2500 | – | 8600 | – | inactive | – | – | – | – |
| COc1cc2c(c3c1c(=O)c1ccccc1n3C)C=CC(C)(C)O2 [ACRONINE] | 23000 | – | 3700 | – | – | – | – | – | – |
| COc1cc2c(c3nc4ccc5ccccc5c4c(OC)c13)[C@@H](OC(C)=O)[C@@H](OC(C)=O)C(C)(C)O2 (racemic) | 8000 | inactive | 7200 | – | – | – | – | – | – |
| CCN(CC)C(=O)O[C@@H]1c2c(cc(OC)c3c(=O)c4c5ccccc5ccc4n(C)c23)OC(C)(C)[C@@H]1OC(=O)N(CC)CC (racemic) | 900 | Active | 800 | – | – | – | 43 | – | – |
| C=CCCC(=O)O[C@@H]1[C@H](OC(C)=O)c2c(cc(OC)c3c(=O)c4c5ccccc5ccc4n(C)c23)OC1(C)C (racemic) | 700 | Active | 100 | – | – | 78 | – | – | – |
| COc1cc2c(c3c1c(=O)c1cc4ccccc4cc1n3C)[C@@H](OC(C)=O)[C@@H](OC(C)=O)C(C)(C)O2 (racemic) | 700 | Active | 100 | – | – | 73 | – | – | – |

The remaining compounds from weak to strong by IC50 (L1210 [1]), led by results:

| IC50 (L1210 [1]) [nM] | Activity (Nucleic Acid) | IC50 (KB 3-1) [nM] | Compound | Activity (L1210 [2]) [%] | Activity (L1210 [3]) | Activity (L1210 [4]) [%] | Activity (L1210 [5]) [%] | Activity (MC-38) [%] | Activity (L1210 [6]) [%] |
| --- | --- | --- | --- | --- | --- | --- | --- | --- | --- |
| 28000 | – | 33000 | COc1cc2c(c3nc4ccc5ccccc5c4c(OC)c13)C=CC(C)(C)O2 | – | – | – | – | – | – |
| 2000 | inactive | 6300 | COc1cc2c(c3c1c(=O)c1c4ccccc4ccc1n3C)C(=O)[C@@H](OC(C)=O)C(C)(C)O2 | – | – | – | – | – | – |
| 1400 | inactive | 6300 | COc1cc2c(c3nc4ccc5ccccc5c4c(OC)c13)[C@@H](O)[C@@H](O)C(C)(C)O2 (racemic) | – | – | – | – | – | – |
| 1000 | Active | 200 | COc1cc2c(c3c1c(=O)c1c4ccccc4ccc1n3C)[C@@H](O)[C@@H](OC(=O)CC(C)C)C(C)(C)O2 (racemic) | – | – | 73 | – | – | – |
| 800 | Active | 300 | COc1cc2c(c3c1c(=O)c1c4ccccc4ccc1n3C)[C@@H](O)[C@@H](OC(=O)c1ccccc1)C(C)(C)O2 (racemic) | 73 | – | – | – | – | – |
| 800 | inactive | 250 | C=CCCC(=O)O[C@@H]1[C@H](O)c2c(cc(OC)c3c(=O)c4c5ccccc5ccc4n(C)c23)OC1(C)C (racemic) | – | – | 70 | – | – | – |
| 800 | Active | 100 | COc1cc2c(c3c1c(=O)c1c4ccccc4ccc1n3C)[C@@H](OC(C)=O)[C@@H](OC(=O)CC(C)C)C(C)(C)O2 (racemic) | – | – | 76 | – | – | – |
| 700 | Active | 200 | COc1cc2c(c3c1c(=O)c1c4ccccc4ccc1n3C)[C@@H](O)[C@@H](OC(C)=O)C(C)(C)O2 (racemic) | – | – | 76 | – | – | – |
| 500 | inactive | 2000 | COc1cc2c(c3nc4ccc5ccccc5c4c(O)c13)C(=O)C(O)C(C)(C)O2 (centres undefined) | – | inactive | – | – | – | – |
| 500 | Active | 100 | CCC(=O)O[C@@H]1c2c(cc(OC)c3c(=O)c4c5ccccc5ccc4n(C)c23)OC(C)(C)[C@@H]1OC(=O)CC (racemic) | – | – | 70 | – | – | – |
| 500 | Active | 130 | C=CCCC(=O)O[C@@H]1c2c(cc(OC)c3c(=O)c4c5ccccc5ccc4n(C)c23)OC(C)(C)[C@@H]1OC(=O)CCC=C (racemic) | – | – | – | 66 | – | – |
| 60 | inactive | 15 | COc1cc2c(c3c1c(=O)c1c4ccccc4ccc1n3C)[C@H]1OC(=O)O[C@H]1C(C)(C)O2 (racemic) | – | – | – | – | – | 64 |
